Test [1] has as its target T1, Oxysterols receptor LXR-alpha (Homo sapiens) (UniProt Q13133).
T1 sequence (whole entry): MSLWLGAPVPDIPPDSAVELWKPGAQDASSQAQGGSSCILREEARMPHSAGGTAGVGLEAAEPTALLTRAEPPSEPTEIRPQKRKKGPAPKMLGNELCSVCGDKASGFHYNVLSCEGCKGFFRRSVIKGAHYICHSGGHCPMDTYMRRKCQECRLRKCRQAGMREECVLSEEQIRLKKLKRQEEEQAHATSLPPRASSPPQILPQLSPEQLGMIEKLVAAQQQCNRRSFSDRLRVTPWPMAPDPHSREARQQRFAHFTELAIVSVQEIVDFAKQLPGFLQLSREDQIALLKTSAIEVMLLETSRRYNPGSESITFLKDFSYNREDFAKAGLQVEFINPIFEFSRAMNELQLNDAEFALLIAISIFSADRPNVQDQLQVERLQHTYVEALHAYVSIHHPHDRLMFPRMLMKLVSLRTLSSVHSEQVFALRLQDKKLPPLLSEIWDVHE
In words: Induction of recruitment of Trap220 peptide to LXRalpha (unknown origin) by TR-FRET LXR-alpha co-activator assay. A digest of the protocol:
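Cell-free LanthaScreen TR-FRET LXR-α co-activator recruitment assay, run per kit instructions, with T0901317 as reference agonist.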
(In general: In TR-FRET formats the signal depends on donor and acceptor labels being close together.)

The target of test [2] is T2, Oxysterols receptor LXR-beta (Homo sapiens, UniProt P55055).
T2 sequence (P55055 whole entry): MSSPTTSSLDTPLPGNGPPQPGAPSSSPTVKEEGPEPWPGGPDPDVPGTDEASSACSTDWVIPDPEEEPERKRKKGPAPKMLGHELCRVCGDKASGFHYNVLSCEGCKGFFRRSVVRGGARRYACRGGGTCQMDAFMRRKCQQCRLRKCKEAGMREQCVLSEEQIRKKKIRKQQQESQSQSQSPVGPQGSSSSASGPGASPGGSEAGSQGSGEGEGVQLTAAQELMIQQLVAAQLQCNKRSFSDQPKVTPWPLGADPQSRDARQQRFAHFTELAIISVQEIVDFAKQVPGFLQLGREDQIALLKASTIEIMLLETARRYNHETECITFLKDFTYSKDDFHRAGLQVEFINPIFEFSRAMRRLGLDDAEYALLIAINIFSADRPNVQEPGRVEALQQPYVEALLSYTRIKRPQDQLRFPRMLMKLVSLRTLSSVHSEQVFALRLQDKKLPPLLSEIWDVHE
In words: Binding affinity to LXRbeta (unknown origin).

Test [3] has as its target T3, Oxysterols receptor LXR-alpha (Homo sapiens, UniProt Q13133).
T3 sequence (Q13133 whole entry): T1 sequence (whole entry)
Kind of test: Binding affinity to LXRalpha (unknown origin).

Test [4] has as its system HepG2. Kind of test: Reduction in lipid accumulation in human HepG2 cells at 1 microM by Oil Red O staining. The class given is functional, cell-based.
In test [5] the target is T4, Oxysterols receptor LXR-beta (Homo sapiens) (UniProt P55055).
T4 sequence (whole entry): T2 sequence (P55055 whole entry)
Kind of test: Induction of recruitment of D22 peptide to LXRbeta (unknown origin) by TR-FRET LXR-alpha co-activator assay.

The subject of test [6] is HepG2. In words: Downregulation of FAS protein expression in human HepG2 cells at 50 to 100 microM by immunoblotting. The class given is functional. In a few lines:
(§1)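 Cells were preincubated 24 h in DMEM, then treated 24 h with 50 or 100 µM alongside a 1% DMSO vehicle. They were lysed in ice-cold Tris-HCl pH 7.4/EDTA/NaCl/0.5% Triton X-100 buffer with protease inhibitors. 30 µg protein was run on 10% SDS-PAGE and transferred to nitrocellulose. Blots were probed with target antibodies, with α-tubulin as reference, n = 3.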
(In general: Immunoblotting shows a protein as a band on a membrane.)

The test system of test [7] is HepG2. Kind of test: Downregulation of SREBP-1c protein expression in human HepG2 cells at 50 to 100 microM by immunoblotting. The class given is functional. A digest of the protocol: as §1
Test [8] concerns HepG2. In words: Downregulation of LXRalpha protein expression in human HepG2 cells at 50 to 100 microM by immunoblotting. The class given is functional. In a few lines:
as §1

Test [9] has as its system HepG2. In words: Downregulation of SCD-1 mRNA expression in human HepG2 cells at 50 to 100 microM by qPCR. The class given is functional. In a few lines:
(§2)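 Cells were preincubated 24 h in DMEM, then exposed 24 h to 50 or 100 µM (final) at 37 °C in 5% CO2. Vehicle was 1% DMSO, and each treatment was run at least in triplicate. Total RNA was extracted and transcripts were measured by qPCR relative to vehicle control, mean ± SE, n = 3.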

Test [10] concerns HepG2. Kind of test: Downregulation of FAS mRNA expression in human HepG2 cells at 50 to 100 microM by qPCR. The class given is functional. A digest of the protocol:
as §2
For orientation: In qPCR the cycle at which signal appears reflects the starting amount.

In test [11] the test system is HepG2. Kind of test: Downregulation of LXRalpha mRNA expression in human HepG2 cells at 50 to 100 microM by qPCR. The class given is functional. A digest of the protocol: as §2
Test [12] has as its system HepG2. In words: Downregulation of SREBP-1c mRNA expression in human HepG2 cells at 50 to 100 microM by qPCR. The class given is functional. A digest of the protocol: as §2
The test system of test [13] is HepG2. In words: Reduction in lipid accumulation in human HepG2 cells at 100 microM by Oil Red O staining. The class given is functional, cell-based.
Test [14] deals with HepG2. Kind of test: Reduction in lipid accumulation in human HepG2 cells at 50 microM by Oil Red O staining. The class given is functional, cell-based.
Test [15] deals with RAW264.7. Kind of test: Induction of LXR-responsive genes in mouse RAW264.7 cells assessed as increase in ABCA1 protein expression measured at 100 microM by immunoblotting. The class given is functional, cell-based. A digest of the protocol: as §1
For test [16], the system named is RAW264.7. In words: Induction of cholesterol efflux genes in mouse RAW264.7 cells assessed as increase in LXRbeta protein expression measured at 100 microM by immunoblotting. The class given is functional, cell-based. A digest of the protocol:
as §1

The test system of test [17] is RAW264.7. In words: Induction of cholesterol efflux genes in mouse RAW264.7 cells assessed as increase in LXRalpha protein expression measured at 100 microM by immunoblotting. The class given is functional, cell-based. In a few lines:
as §1

Test [18] has as its system RAW264.7. Kind of test: Induction of LXR-responsive genes in mouse RAW264.7 cells assessed as increase in Abca1 mRNA expression measured at 50 to 100 microM by qPCR. The class given is functional, cell-based. In a few lines:
as §2

Test [19] relates to RAW264.7. In words: Induction of cholesterol efflux genes in mouse RAW264.7 cells assessed as increase in LXRbeta mRNA expression measured at 50 microM by qPCR. The class given is functional. In a few lines: as §2
The subject of test [20] is RAW264.7. In words: Induction of cholesterol efflux genes in mouse RAW264.7 cells assessed as increase in LXRbeta mRNA expression measured at 100 microM by qPCR. The class given is functional. In a few lines: as §2
Test [21] has as its system RAW264.7. Kind of test: Induction of cholesterol efflux genes in mouse RAW264.7 cells assessed as increase in LXRbeta mRNA expression measured by qPCR. The class given is functional, cell-based. In a few lines:
as §2

Test [22] has as its system RAW264.7. Kind of test: Induction of cholesterol efflux genes in mouse RAW264.7 cells assessed as increase in LXRalpha mRNA expression measured at 50 to 100 microM by qPCR. The class given is functional. In a few lines: as §2
In test [23] the test system is RAW264.7. In words: Induction of cholesterol efflux in mouse RAW264.7 cells assessed as reduction in cellular cholesterol level at 100 microM in presence of higher cholesterol relative to control. On the set-up: scale not given: the % may be the effect or the level left. The class given is functional.
Test [24] has as its system RAW264.7. In words: Induction of cholesterol efflux in mouse RAW264.7 cells assessed as reduction in cellular cholesterol level at 100 microM relative to control. The class given is functional. On the set-up: scale not given: the % may be the effect or the level left.
Test [25] addresses T1, Oxysterols receptor LXR-alpha (Homo sapiens). Kind of test: Agonist activity at LXRalpha (unknown origin) transfected in human CHO-K1 cells assessed as induction of transactivation at 50 to 200 microM by luciferase reporter gene transactivation assay relative to control. The class given is cell-based. A digest of the protocol:
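CHO-K1 cells in DMEM/F12 with 10% heat-inactivated FBS and 1% penicillin/streptomycin, co-transfected with pGL4.35 GAL4-UAS luciferase reporter, pSV-β-galactosidase and a human LXRα plasmid (pFN26A). After 24 h, cells were treated 24 h with 50, 100 or 200 µM. Firefly luciferase was normalized to β-galactosidase in the same lysate and expressed vs control, mean ± SE, n = 3.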

Test [26] deals with RAW264.7. Kind of test: Induction of LXR-responsive genes in mouse RAW264.7 cells assessed as increase in Abca1 mRNA expression measured at 50 to 100 microM by qPCR.
The target of test [27] is Oxysterols receptor LXR-beta (Homo sapiens) (UniProt P55055). In words: Agonist activity at LXRbeta (unknown origin) transfected in human CHO-K1 cells assessed as induction of transactivation by luciferase reporter gene transactivation assay relative to control.
For test [28] the target is unchanged. Kind of test: Agonist activity at LXRbeta (unknown origin) transfected in human CHO-K1 cells assessed as induction of transactivation at 50 microM by luciferase reporter gene transactivation assay relative to control.
The target is the same in test [29]. In words: Agonist activity at LXRbeta (unknown origin) transfected in human CHO-K1 cells assessed as induction of transactivation at 200 microM by luciferase reporter gene transactivation assay relative to control.
Test [30] shares this target. Kind of test: Agonist activity at LXRbeta (unknown origin) transfected in human CHO-K1 cells assessed as induction of transactivation at 100 microM by luciferase reporter gene transactivation assay relative to control.

Calls of active or inactive are those of the source. The rule behind the calls is not given here. Where only a bound is given, the exact number is not on record here.

As usually defined, the EC50 is the concentration giving half of the maximal effect. On to `CCN(c1ccc(C(O)(C(F)(F)F)C(F)(F)F)cc1)S(=O)(=O)c1ccccc1`, for which the Activity result in [1] and in test [5] was “Dose-dependent effect” throughout. Further, the EC50 was found to be 10 nM in [2] and 320 nM in [3]. Moreover, in the test on HepG2 [4], the result was inactive.

Turning to `CC12CCC(CC1)C(C)(C)O2` [EUCALYPTOL], the outcome in test [1] and in [5] was inactive. Besides, the “inhibition (INH)” value in the test on HepG2 [6] is on record as 50%; with HepG2 [7] it was 25%; in the test on HepG2 [8] it was 40%; with HepG2 [9], 30%; with HepG2 [10] it was 24%; in the test on HepG2 [11], 10%. In the test on HepG2 [12], the “inhibition (INH)” value is 25%. Also, the result in the test on HepG2 [13], with HepG2 [14], in the test with RAW264.7 [15], in the test on RAW264.7 [16], in the test on RAW264.7 [17] and with RAW264.7 [18] was Active. The result with RAW264.7 [26] was Active. Further, the Activity in the test on RAW264.7 [19] is 35%; with RAW264.7 [20], 50%; in the test on RAW264.7 [21] it was “Dose-dependent effect”; in the test with RAW264.7 [22], 20%; with RAW264.7 [23], 17%; with RAW264.7 [24], 17%. Further, the results for the Activity in test [25] and in [27] were greater than 75% and “Dose-dependent effect”, respectively. Moreover, the fold change (FC) in test [28] is 1.4; in test [29], 2.3; in test [30], 2.
